Several values for one entry are separate records, joined by “and”; a condition that tells them apart may be missing. Identical values can stand only once. Like-named read-outs stand apart in the source and are kept apart here.

The target in series [1] is hCav1.2 (Homo sapiens, UniProt Q13936). Kind of series: hCav1.2 FLIPR assay in stably expressing cell line. The format is cell-based. The note with it: read-out: Inhibition at 10 μM [%] hCav1.2.
The target of series [2] is T1, CatSper (Homo sapiens, UniProt Q7RTX7+Q86XQ3+Q8NEC5+Q96P56). In words: Progesterone-induced calcium uptake. The format is cell-based.
Series [3] has as its system human sperm. In words: CASA: PGE1-induced hyperactivated motility. Type of series: cell-based. The conditions noted are these: 100 nM compound, 100 nM PGE1, HAM measured after 4 h.
For series [4], the target named is T1, CatSper. In words: Whole cell patch clamp electrophysiology of ICatSper in human sperm. Type of series: cell-based. The conditions noted are these: for Inhibition (block) of the inward ICatSper: 10 μM compound, human sperm, CsDVF. The method in brief:
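Swim-up sperm, seal at cytoplasmic droplet in HS buffer (pH 7.4), 12–18 MΩ pipettes with CsDVF internal. Break-in by 1 ms 450 mV pulses. Control current in CsDVF bath, then 10 μM compound for ~8–10 s. Ramp −80 to +80 mV from 0 mV every 3 s. Current density at ±80 mV, room temperature. Washout with CsDVF.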
For orientation: In patch-clamp work, channel activity is measured electrically.

Series [5] in a line: AlamarBlue cytotoxicity assay in IMR-90 fibroblasts. Type of series: cell-based, human. The conditions noted are these: human, IMR-90 lung fibroblast cells. The method in brief:
(§1)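 IMR-90 lung fibroblasts cultured 2 weeks in EMEM + 10% FBS, split 2–4 days before use, trypsin-EDTA detached and resuspended in culture medium. Added to test compound (2.2x in Low/Low buffer). 8 half-log concentrations, 100 μM to 32 nM final, in duplicate. AlamarBlue added, 37 °C, fluorescence 560/590 nm read every 30 min over 7 h. IC50 from concentration-response fit.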
(Resazurin is reduced to fluorescent resorufin, in cell work by metabolically active cells.)

In series [6] the test system is IMR‐90 fibroblasts. The series is described as above. The conditions noted are these: at concentrations fully inhibiting CatSper; AlamarBlue, 2 h. Type of series: cell-based, human. The method in brief: as §1
Series [7] in a line: AlamarBlue cytotoxicity assay in human sperm. The format is cell-based. The conditions noted are these: human, human sperm. The method in brief: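 Sperm isolated by centrifugation: liquefied at 37 °C, HTF-washed twice, 800×g, resuspended in Low/Low (low pH/low K+) buffer. Mixed with test compound (2.2x in Low/Low). 8 half-log concentrations, 100 μM to 32 nM final, in duplicate. AlamarBlue at 37 °C, 560/590 nm fluorescence every 15 min over 3 h. IC50 from concentration-response fit.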

The target in series [8] is hERG (Homo sapiens, UniProt Q12809). Kind of series: hERG manual patch-clamp in HEK293 cells. Type of series: cell-based. The note with it: HEK293 cells expressing hERG. For orientation: The hERG channel carries a current that helps repolarise heart muscle cells.
Sequence of hERG (Q12809 whole entry): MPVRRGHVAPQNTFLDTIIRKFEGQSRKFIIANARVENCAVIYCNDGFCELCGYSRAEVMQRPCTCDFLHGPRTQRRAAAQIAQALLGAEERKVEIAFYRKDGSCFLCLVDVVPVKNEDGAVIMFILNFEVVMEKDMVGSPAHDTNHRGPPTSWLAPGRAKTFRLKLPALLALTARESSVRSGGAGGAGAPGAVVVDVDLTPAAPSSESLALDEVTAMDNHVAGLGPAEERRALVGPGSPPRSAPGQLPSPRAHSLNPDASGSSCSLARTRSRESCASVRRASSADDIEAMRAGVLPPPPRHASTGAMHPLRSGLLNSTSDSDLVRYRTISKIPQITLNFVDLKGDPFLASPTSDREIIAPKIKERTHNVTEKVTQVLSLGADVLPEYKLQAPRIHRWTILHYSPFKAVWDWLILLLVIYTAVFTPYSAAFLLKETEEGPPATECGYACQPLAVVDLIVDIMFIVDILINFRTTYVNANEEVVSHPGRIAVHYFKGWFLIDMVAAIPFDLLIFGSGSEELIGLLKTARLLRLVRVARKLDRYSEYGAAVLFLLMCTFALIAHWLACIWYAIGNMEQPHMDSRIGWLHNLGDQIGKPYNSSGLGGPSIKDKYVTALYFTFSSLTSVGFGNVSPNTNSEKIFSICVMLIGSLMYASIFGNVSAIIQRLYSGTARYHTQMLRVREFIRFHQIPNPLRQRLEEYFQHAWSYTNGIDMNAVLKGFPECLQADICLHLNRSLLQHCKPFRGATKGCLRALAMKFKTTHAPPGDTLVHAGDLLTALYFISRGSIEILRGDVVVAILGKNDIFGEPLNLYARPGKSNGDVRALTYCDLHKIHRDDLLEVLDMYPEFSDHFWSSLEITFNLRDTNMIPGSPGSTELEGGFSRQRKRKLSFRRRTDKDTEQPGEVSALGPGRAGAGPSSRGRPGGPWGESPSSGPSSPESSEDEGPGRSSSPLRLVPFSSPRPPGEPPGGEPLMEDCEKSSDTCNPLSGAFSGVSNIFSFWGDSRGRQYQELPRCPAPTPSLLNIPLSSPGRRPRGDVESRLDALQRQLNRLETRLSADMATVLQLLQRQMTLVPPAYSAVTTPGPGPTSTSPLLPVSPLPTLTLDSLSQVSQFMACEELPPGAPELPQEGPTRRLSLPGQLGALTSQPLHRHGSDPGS
Series [9] addresses hNav1.5 (Homo sapiens, UniProt Q14524). In words: hNav1.5 manual patch-clamp in CHO cells. The format is cell-based. The note with it: read-out: Inhibition at 10 μM [%] hNav1.5.
For series [10], the system named is human sperm. Kind of series: Computer-aided sperm analysis. Type of series: cell-based. The note with it: 10 μM, 4 h incubation with human sperm. The method in brief: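 Motile sperm selected by swim-up into bicarbonate-free HAM's-F10 (37 °C, 5% CO2, 1 h), ≥10×10^6 cells/mL. Incubated 4 h with increasing test compound concentrations. CASA at 37 °C gives total and progressive motility from VAP, VSL, VCL, LIN and STR, as % of population. ≥10 fields/≥200 cells. Mean±SEM of ≥3 experiments; one-way ANOVA with Dunnett's test.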

For series [11], the target named is T2, human SLO3 and LRRC52 (Homo sapiens, UniProt A8MYU2).
T2 sequence (A8MYU2 1-1149): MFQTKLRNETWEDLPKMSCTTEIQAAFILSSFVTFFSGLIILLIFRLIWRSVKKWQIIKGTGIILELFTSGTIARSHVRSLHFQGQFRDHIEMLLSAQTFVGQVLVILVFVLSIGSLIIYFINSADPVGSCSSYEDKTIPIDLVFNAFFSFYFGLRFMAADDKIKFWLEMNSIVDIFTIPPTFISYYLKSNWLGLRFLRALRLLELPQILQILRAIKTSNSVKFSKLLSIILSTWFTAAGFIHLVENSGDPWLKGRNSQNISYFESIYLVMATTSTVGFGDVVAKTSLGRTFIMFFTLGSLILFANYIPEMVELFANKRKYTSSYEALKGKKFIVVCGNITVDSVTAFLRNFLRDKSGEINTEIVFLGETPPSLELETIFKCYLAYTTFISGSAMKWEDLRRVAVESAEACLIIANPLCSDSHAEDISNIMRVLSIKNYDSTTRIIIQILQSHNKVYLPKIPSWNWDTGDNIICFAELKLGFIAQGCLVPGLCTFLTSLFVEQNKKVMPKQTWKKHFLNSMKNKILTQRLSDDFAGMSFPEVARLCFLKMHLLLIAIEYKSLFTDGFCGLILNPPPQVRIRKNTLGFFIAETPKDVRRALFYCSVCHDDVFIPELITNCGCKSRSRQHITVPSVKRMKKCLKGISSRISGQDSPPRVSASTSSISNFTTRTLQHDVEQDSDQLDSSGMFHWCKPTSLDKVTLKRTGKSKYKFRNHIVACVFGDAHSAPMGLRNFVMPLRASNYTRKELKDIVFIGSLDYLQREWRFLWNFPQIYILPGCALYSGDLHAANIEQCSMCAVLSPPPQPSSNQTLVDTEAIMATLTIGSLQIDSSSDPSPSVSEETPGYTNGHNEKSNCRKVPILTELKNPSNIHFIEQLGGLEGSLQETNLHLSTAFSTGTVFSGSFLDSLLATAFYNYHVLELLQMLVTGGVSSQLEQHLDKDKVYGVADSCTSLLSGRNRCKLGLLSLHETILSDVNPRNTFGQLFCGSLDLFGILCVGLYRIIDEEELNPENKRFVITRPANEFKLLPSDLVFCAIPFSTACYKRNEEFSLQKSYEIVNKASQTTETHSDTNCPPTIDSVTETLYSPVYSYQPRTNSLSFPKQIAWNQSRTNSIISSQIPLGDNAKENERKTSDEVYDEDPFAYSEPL
T2 sequence (Q8N7C0 24-313 partner): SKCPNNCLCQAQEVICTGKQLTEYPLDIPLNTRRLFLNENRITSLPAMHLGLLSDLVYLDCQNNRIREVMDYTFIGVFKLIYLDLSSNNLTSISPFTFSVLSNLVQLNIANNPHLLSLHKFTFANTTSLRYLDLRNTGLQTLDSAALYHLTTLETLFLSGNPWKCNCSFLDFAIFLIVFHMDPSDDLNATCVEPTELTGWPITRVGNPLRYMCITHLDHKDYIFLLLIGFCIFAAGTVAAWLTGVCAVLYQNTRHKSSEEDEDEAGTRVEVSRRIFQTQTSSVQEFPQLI
Type of series: cell-based. The note with it: for hSLO3 current in the presence of compound, % of control: 10 μM, +60 mV, n=5 cells, mean±SD in text; for inhibition at 10 µM: HEK293, read-out: Inhibition at 10 μM [%] hSlo3.

Series [12] relates to human sperm. Kind of series: CASA: progesterone-induced hyperactivated motility. Type of series: cell-based. The conditions noted are these: 10 μM compound, 100 nM progesterone, HAM measured after 4 h.
Setting [13] is: read-out: Inhibition (block) of the inward ICatSper.
[14] abbreviates: read-out: Inhibition at 10 μM [%] CatSper.

Sequence of hCav1.2 (Q13936 whole entry): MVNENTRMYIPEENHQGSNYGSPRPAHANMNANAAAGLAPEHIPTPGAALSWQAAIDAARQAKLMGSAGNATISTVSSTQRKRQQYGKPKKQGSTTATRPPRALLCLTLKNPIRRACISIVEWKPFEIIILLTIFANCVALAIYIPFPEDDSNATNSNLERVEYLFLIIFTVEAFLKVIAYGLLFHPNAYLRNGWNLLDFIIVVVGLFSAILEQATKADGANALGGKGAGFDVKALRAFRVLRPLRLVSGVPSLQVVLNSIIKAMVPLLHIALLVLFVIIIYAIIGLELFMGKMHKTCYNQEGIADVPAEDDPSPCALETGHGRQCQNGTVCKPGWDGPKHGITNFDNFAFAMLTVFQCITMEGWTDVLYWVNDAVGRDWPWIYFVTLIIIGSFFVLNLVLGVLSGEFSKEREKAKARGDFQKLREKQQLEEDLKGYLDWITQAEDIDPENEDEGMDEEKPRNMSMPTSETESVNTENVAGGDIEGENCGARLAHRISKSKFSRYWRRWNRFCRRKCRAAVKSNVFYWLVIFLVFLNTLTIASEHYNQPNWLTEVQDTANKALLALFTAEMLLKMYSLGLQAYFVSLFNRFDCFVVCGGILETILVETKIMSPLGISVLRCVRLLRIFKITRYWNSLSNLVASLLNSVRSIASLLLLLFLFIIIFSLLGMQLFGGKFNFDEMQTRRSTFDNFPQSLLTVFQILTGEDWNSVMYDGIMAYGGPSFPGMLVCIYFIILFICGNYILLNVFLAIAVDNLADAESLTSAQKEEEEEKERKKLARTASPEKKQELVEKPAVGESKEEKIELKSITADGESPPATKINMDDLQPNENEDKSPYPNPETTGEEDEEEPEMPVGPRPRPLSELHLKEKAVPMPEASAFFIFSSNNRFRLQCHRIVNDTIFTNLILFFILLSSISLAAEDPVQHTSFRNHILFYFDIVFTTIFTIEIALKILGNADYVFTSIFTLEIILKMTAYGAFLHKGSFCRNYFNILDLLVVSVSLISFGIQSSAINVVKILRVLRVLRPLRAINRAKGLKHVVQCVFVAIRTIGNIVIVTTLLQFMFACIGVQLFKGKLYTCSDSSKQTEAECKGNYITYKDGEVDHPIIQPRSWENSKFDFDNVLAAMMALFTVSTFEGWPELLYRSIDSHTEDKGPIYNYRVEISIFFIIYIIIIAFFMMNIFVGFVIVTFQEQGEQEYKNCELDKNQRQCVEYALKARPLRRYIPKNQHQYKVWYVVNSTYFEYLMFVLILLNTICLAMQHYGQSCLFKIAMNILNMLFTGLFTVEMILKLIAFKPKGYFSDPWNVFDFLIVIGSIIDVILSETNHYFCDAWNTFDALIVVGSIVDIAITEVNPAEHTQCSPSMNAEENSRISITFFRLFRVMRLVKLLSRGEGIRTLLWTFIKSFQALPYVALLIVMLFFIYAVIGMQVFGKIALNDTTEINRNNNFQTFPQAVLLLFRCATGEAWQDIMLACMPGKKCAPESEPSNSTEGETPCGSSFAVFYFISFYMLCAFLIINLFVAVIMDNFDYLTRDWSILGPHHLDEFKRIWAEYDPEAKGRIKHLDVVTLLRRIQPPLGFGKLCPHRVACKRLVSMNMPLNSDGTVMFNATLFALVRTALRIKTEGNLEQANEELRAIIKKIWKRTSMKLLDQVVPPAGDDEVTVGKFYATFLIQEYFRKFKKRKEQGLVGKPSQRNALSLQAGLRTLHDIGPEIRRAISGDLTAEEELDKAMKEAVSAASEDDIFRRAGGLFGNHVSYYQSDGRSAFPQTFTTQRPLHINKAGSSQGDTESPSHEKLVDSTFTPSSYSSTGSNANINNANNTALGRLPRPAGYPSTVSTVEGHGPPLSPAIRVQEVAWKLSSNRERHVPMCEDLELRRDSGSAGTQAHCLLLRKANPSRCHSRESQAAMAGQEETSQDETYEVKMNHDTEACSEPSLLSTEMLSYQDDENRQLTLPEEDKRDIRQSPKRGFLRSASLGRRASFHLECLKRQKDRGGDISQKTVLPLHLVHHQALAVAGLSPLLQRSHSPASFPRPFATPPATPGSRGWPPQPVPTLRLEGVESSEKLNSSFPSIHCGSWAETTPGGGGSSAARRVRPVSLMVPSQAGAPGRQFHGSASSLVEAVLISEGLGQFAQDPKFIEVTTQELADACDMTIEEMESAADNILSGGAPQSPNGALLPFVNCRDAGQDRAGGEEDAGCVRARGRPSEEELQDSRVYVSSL

Consider `OC1(c2ccc(Cl)cc2)CCN(Cc2c[nH]c3ccccc23)CC1` [2 a, 4‐(4‐Chlorophenyl)‐1‐(1H‐indol‐3‐ylmethyl)‐4‐piperidinol], for which the inhibition (usually the relative decrease from the control value, in per cent) at 10 µM was determined as 39% in series [1]; 65% in series [4] (setting [13]); 73% in series [4] (setting [14]); 100% in series [8]; 77% in [9]. In addition, the IC50 (usually the concentration that inhibits the measured activity by half) in series [2] came to 7.5 ± 1.3 µM. For the same molecule, in [3], the “Inhibition of PGE1-induced HAM” value is listed as “greatly reduced HAM”. In addition, the IC50 at 7 h in series [5] was > 100 µM. Moreover, the “Effect on IMR‐90 viability” value in series [6] was “reduce viability slightly”. The IC50 at 3 h in [7] is > 100 µM.
Turning to `N=C(N)NC(=O)c1nc(Cl)c(N)nc1N` [1 d, amiloride, reference compound], in series [2], the IC50 was > 100 µM.
On the same count and under the same terms, under `c1ccc(CN2CCC(c3c[nH]c4ccccc34)CC2)cc1` [2 l, 3‐(1‐benzylpiperidin‐4‐yl)‐1H‐indole] stands > 100 µM.
As to `CCN(CC)CCNC(=O)C1CCN(c2ccc3nnc(-c4cccc(C)c4)n3n2)CC1` [7 a, N ‐(2‐(Diethylamino)ethyl)‐1‐(3‐(m–tolyl)‐[1,2,4]triazolo[4,3‐b]pyridazin‐6‐yl)piperidine‐4‐carboxamide], in series [10], the “Progressive motility (CASA)” value is “substantially reduced” and the “Total motility (CASA)” value is “substantially reduced”. In addition, the inhibition at 10 µM in series [1] is -9%. In addition, the IC50 in series [2] is 20 ± 1 µM. In series [4] (setting [13]), the inhibition at 10 µM worked out at 89%. Moreover, the IC50 at 7 h in [5] was > 100 µM. The IC50 at 3 h in [7] was > 100 µM. Further, in [11] (10 µM), the “hSLO3 current in the presence of compound, % of control” value (“hSLO3 current … % of control” below) is 37.5±5.6 % of control and 38 % of control. For the same molecule, the “Reduction of progesterone-induced HAM” value in series [12] is on record as “statistically significant”.
Take `CN1CCCC(n2nc(Cc3ccc(Cl)cc3)c3ccccc3c2=O)CC1` (centres unmarked) [6 a, azelastine, reference compound]: the half-maximal inhibitory concentration (IC50) in series [2] was determined as 5.4 ± 0.4 µM.
As to `O=c1c2ccccc2c(Cc2ccc(Cl)cc2)nn1C1CCCNCC1` (centres unmarked) [6 b, 2‐(Azepan‐4‐yl)‐4‐(4‐chlorobenzyl)phthalazin‐1(2H)‐one], in series [2], the IC50 stood at 8.3 ± 1.1 µM. Further, in [4], the “Inhibition (block) of the inward ICatSper” value is “near complete inhibition”. Besides, in series [4] (setting [14]), the inhibition at 10 µM was determined as 100%. This molecule returned an IC50 at 7 h in [5] of 68 ± 5 µM. The “Effect on IMR‐90 viability” value in series [6] is “reduce viability slightly”. The IC50 at 3 h in series [7] was determined as 84 ± 10 µM. In addition, in [11], the “hSLO3 current … % of control” value is recorded as 66.3±8.5 % of control. Moreover, the “Reduction of progesterone-induced HAM” value in [12] was “statistically significant”.
As for `NC(N)=NC(=O)c1nc(Cl)c(N2CCCCCC2)nc1N` [1 a, 3‐Amino‐5‐(azepan‐1‐yl)‐6‐chloro‐N‐(diaminomethylene)pyrazine‐2‐carboxamide], the inhibition at 10 µM in series [1] was 4%; in series [8] it was 92%; in series [11] it was -2%; in [9], 68%. Besides, in [2], the IC50 was determined as 5.4 ± 0.6 µM. In addition, in series [5], the IC50 at 7 h is > 100 µM. For the same molecule, the IC50 at 3 h in series [7] is > 100 µM. In [11], the “hSLO3 current … % of control” value is on record as 101.5±6.4 % of control.
Turning to `Cc1cc(C)c2nc(C)cc(NCCc3ccccc3)c2c1` [3 a, 2,6,8‐Trimethyl‐N‐(2‐phenylethyl)‐4‐quinolinamine], the inhibition at 10 µM is 10% in series [1]; 96% in [4] (setting [14]); 100% in series [8]; 42% in [11]; 94% in series [9]. In [2], the IC50 came out at 3.6 ± 0.6 µM. Also, the “Inhibition (block) of the inward ICatSper” value in [4] was “near complete inhibition”. Further, half-maximal inhibition in series [5] (IC50 at 7 h) was put at 96 ± 5 µM. The IC50 at 3 h in [7] is > 100 µM. Further, the “hSLO3 current … % of control” value in [11] is reported as 58.5±12.5 % of control.
For `O=C(Nc1cccc(C(F)(F)F)c1)N1CCN(c2cccc(C(F)(F)F)c2)CC1` [4 a, N ,4‐Bis(3‐(trifluoromethyl)phenyl)piperazine‐1‐carboxamide], the “Progressive motility (CASA)” value in series [10] is recorded as “substantially reduced”. For the same molecule, in [10], the “Total motility (CASA)” value is listed as “substantially reduced”. The inhibition at 10 µM in [1] was determined as 65%; in [4] (setting [13]), 84%; in [4] (setting [14]), 83%; in series [11] it was 75%; in [9] it was 95%. In addition, the IC50 in series [2] came to 4.9 ± 0.6 µM. The half-maximal inhibitory concentration (IC50) at 7 h in [5] is > 100 µM. In addition, the IC50 at 3 h in [7] is > 100 µM. In addition, the “hSLO3 current … % of control” value in series [11] (10 µM) is 24.6±9.1 % of control and 25 % of control. Further, the “Reduction of progesterone-induced HAM” value in series [12] is reported as “statistically significant”.
For the molecule `N=c1n(CCN2CCCCC2)c2ccccc2n1CC(O)c1cccc(Br)c1` (centres unmarked) [5 f, 1‐(3‐Bromophenyl)‐2‐(2‐imino‐3‐(2‐(piperidin‐1‐yl)ethyl)‐2,3‐dihydro‐1H‐benzo[d]imidazol‐1‐yl)ethan‐1‐ol], in series [10], the “Progressive motility (CASA)” value was “substantially reduced” and the “Total motility (CASA)” value is recorded as “substantially reduced”. Further, in series [2], the IC50 was determined as 3.4 ± 0.4 µM. Further, in series [4] (setting [13]), the inhibition at 10 µM worked out at 47%. Further, the “Reversibility of ICatSper block on washout” value in series [4] (washed out with CsDVF after 10 μM compound) is “apparent irreversible loss of channel function”. The molecule also gave an IC50 at 7 h in [5] of 83 ± 14 µM. Besides, the concentration for half-maximal inhibition (IC50) at 3 h in series [7] is > 100 µM. Also, in series [11], the “hSLO3 current … % of control” value was 83.2±7.8 % of control.

These data come from article PMC9378630 (Chemmedchem, 2022).
